Assay outcomes: PubChem, several laboratories
PG9 binder – binders of HIV-1 gp120 antibody PG9, primary screen, biochemical, TR-FRET; 360,000 compounds, 0.43% hits; inhibition, % at 6.7 µM; HIV-1 gp120 / PG9 antibody interaction; AID 624416, 2012; TR-FRET gp120-PG9 antibody binding; in the data active = inhibition above about 8.5%
Rev-erbA mod – modulators of Rev-erb alpha DNA binding, primary screen, biochemical, FITC-DNA, fluorescence polarization, uHTS. Nuclear receptor subfamily 1 group D member 1 (Homo sapiens), P20393. Rev-erbα–FITC-DNA binding, 90 min. activity, % at 10 µM. 370,000 compounds, 0.79% hits. AID 1259318, 2017;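 active = activity above about 14%, limit read from the data; passing the limit was not always enough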;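 note: 0% = DMSO wells with 35 nM protein and 100% = DMSO wells with 750 nM protein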
rCAG binder – binders of r(CAG) RNA repeats, primary screen, biochemical, fluorescence; r(CAG) RNA repeat, TO-PRO-1 dye displacement fluorescence; AID 651821, 2012; inhibition, % at 3 µM; 370,000 compounds, 1.3% hits;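 active = inhibition above the plate cutoff, the mean of all test compounds on that plate plus 3 SD, cut at about 35% in these data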;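 note: 0% = DMSO alone and 100% = 100 µM mitoxantrone as full dye displacement; higher means more dye released from RNA so lower well fluorescence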
NR2E3 ag-1 – NR2E3 agonists in two-hybrid cells, primary screen, cell-based, luminescence, CHO-S, Gal4-NCOR/VP16-NR2E3; luciferase; Photoreceptor-specific nuclear receptor (Homo sapiens), Q9Y5X4; 360,000 compounds, 0.35% hits; inhibition of corepressor binding, % at 3.98 µM;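 active = inhibition above the mean of all tested compounds plus 3 SD, cut at about 70% in these data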;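 note: 0% = DMSO with NR2E3 transfected cells and 100% = cells lacking NR2E3 construct; higher means lower luciferase signal from less NR2E3 corepressor binding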
Target sequence (Q9Y5X4 whole entry, looked up, the tested form may be a part): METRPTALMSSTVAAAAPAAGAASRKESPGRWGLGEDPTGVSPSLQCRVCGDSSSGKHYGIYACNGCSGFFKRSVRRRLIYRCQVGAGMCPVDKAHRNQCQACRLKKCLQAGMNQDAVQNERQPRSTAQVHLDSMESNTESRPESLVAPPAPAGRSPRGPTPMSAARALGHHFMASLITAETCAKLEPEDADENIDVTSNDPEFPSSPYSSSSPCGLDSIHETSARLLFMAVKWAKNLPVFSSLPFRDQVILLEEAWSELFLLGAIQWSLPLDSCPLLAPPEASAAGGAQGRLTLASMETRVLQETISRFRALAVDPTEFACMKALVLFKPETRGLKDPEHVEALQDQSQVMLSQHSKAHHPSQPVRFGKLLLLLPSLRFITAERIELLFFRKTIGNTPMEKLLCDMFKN
NR2E3 ag-2 – inhibitors of NR2E3-RetCOR corepressor binding, primary screen, NR2E3 agonist project, biochemical, TR-FRET, GST-NR2E3, biotin-RetCOR | AID 2300, 2010 | inhibition of corepressor binding, % at 4.78 µM | 320,000 compounds, 0.12% hits | 1536-well;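 active = percent inhibition above the cutoff of mean plus 3 SD of all tested compounds, set per screening campaign, cut at about 20% in these data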;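 note: 0% = DMSO wells and 100% = biotin wells as full block of FRET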
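Assay system: NR2E3–RetCOR corepressor complex. Quantity: 1.35 nM GST-NR2E3. Buffer or medium: pH 7.5 Tris-based buffer. Reagent: biotinylated RetCOR corepressor at 7 nM final. Schedule: 5 h at 4 °C. Detection: TR-FRET, emission read at 617 and 671 nm. Replicates: one well per compound, singlicate testing.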
rCAG binder conf – small molecules binding CAG repeat RNA – biochemical, fluorescence, confirmation | shares compounds with rCAG binder | r(CAG) RNA repeat, TO-PRO-1 dye displacement fluorescence | inhibition, % at 3 µM | 4,300 compounds, 70% hits | AID 652065, 2013;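 active = inhibition above a per-plate cutoff, the mean inhibition of sample wells plus 3 SD, cut at about 35% in these data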;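 note: loss of TO-PRO-1 fluorescence as compound displaces dye from 1x1 AA loop RNA; 0% = DMSO only wells and 100% = 100 µM mitoxantrone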
DNA CAG counter – displacement of TO-PRO-1 from CAG DNA duplex, counter-screen for rCAG RNA repeat binder project, biochemical, fluorescence, TO-PRO-1 dye, d(CAG) DNA oligo | shares compounds with rCAG binder | d(CAG) DNA oligo TO-PRO-1 dye displacement | inhibition, % at 3 µM | 4,300 compounds, 94% hits;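 active = inhibition above its plate's cutoff, the mean test-well inhibition plus 3 SD, cut at about 4.8% in these data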;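 note: 0% = DNA dye mix with DMSO and 100% = 100 µM mitoxantrone; hits displace the dye from DNA and so lower well fluorescence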
The depositor's hits bear a star; nt = not tested or not shown. Shown are actives, neighbours in structure and some others; about 2.6% of the full set was active somewhere.

SMILES	PG9 binder	Rev-erbA mod	rCAG binder	NR2E3 ag-1	NR2E3 ag-2	rCAG binder conf	DNA CAG counter
C[C@@H]1CN([C@H](C)CO)C(=O)c2cc(Br)cnc2O[C@H]1CN(C)C(=O)c1ccc(F)cc1	0	3	1	nt	nt	nt	nt
C=CCOc1ccc(/C=C2\SC(=S)N(NS(=O)(=O)c3ccc(C)cc3)C2=O)cc1	-1	-15	80*	-16	1	84*	53*
CC(C)C[C@H]1COc2cc(Br)ccc2S(=O)(=O)N1Cc1cn(CCC2OCCO2)nn1	nt	-6	1	nt	nt	nt	nt
Cc1ccc(Nc2cc(C)nc(NCc3ccccc3)n2)cc1	-1	3	5	12	3	nt	nt
COc1cc(NS(=O)(=O)c2ccc(N/C=C\C(=O)c3ccc(OC)c(OC)c3)cc2)nc(OC)n1	0	5	35*	-16	-2	46*	14*
CC1CCc2c(sc(NC(=O)COC(=O)c3ccc(O)cc3)c2C#N)C1 (stereo not given)	0	0	39*	-31	0	37*	19*
CCn1c(C)cc(/C=C2\NC(=O)N(CC(=O)Nc3ccc(F)cc3)C2=O)c1C	-1	-7	9	19	0	nt	nt
CCC(=O)N1CCC(C(=O)NC2CCCc3ccccc32)CC1 (stereo not given)	nt	0	-1	nt	nt	nt	nt
Cc1ccc(NC(=O)CN2C(=O)S/C(=C\c3cc(C)n(-c4ccc(C(=O)O)cc4)c3C)C2=O)cc1	-4	-4	68*	-8	2	85*	48*
CC(C)COc1ccc(C(=S)N2CCCC2)cc1	0	7	-5	21	5	nt	nt
Cc1ccc(S(=O)(=O)N2[C@@H](Cc3ccccc3)CO[C@H]2CC(=O)c2cccs2)cc1	0	0	1	nt	nt	nt	nt
COc1ccc(C2CC(c3ccccc3)=NN2c2ccc(S(N)(=O)=O)cc2)cc1OC (stereo not given)	1	-1	10	6	-1	nt	nt
COc1cc(/C=C2/C(C)=C(C#N)c3nc(N)c(C#N)c(C)c32)ccc1OCC(=O)O	-4	-5	42*	nt	2	41*	17*
COc1ccc(NC(=O)c2cc3ccccc3cc2O)cc1	-3	-3	46*	-183	3	39*	16*
N#C/C(N=Nc1ccccc1O)=N\Nc1ccccc1O	-11	-10	57*	-6	-4	74*	29*
COC(=O)C1=C(C)N(C)C(=NCc2ccc3c(c2)OCO3)NC1c1cccc(F)c1 (stereo not given)	0	-4	8	nt	nt	nt	nt
CCN(CC)S(=O)(=O)c1ccc(C(=O)Nc2cc(S(=O)(=O)N3CCOCC3)ccc2O)cc1	-2	-3	36*	-19	nt	32	6.9*
CCN(Cc1ccccc1)C(=O)Nc1c(Cl)cccc1Cl	0	13	1	nt	nt	nt	nt
Nc1ccc(S(=O)(=O)Nc2nc(-c3ccccc3)cc(-c3ccccc3O)n2)cc1	-2	0	58*	10	nt	54*	18*
O=C1/C(=C/c2cccc(F)c2)SC(=S)N1NS(=O)(=O)c1ccccc1	3	4	62*	-5	3	65*	17*
Cc1cc2oc(C(=O)NCc3ccc(S(N)(=O)=O)cc3)c(C)c2cc1C	7	6	6	-1	0	nt	nt
COc1ccc(N2C(=O)c3[nH]nc(-c4ccccc4)c3C2c2ccc(F)cc2)cc1 (stereo not given)	0	-1	6	nt	nt	nt	nt
CCCn1nc([N+](=O)[O-])c(C(C#N)c2nc3ccccc3o2)c(Cl)c1=O (stereo not given)	-1	5	80*	-36	1	77*	37*
CC(=O)Nc1ccc(NS(=O)(=O)c2ccccc2)c2ccccc12	-1	-1	2	14	0	nt	nt
Cc1ccc(-c2nc3n(n2)Cc2ccccc2-3)cc1	1	-1	-2	-110	3	nt	nt
SMILES	PG9 binder	Rev-erbA mod	rCAG binder	NR2E3 ag-1	NR2E3 ag-2	rCAG binder conf	DNA CAG counter
O=C(NC(=S)Nc1sc2c(c1C(=O)O)CCCC2)c1ccccc1	-3	4	72*	-41	4	56*	20*
Cc1ccc(C(=O)Nn2c(O)c(C=C3N=c4ccccc4=N3)sc2=S)cc1	-4	2	58*	-30	-5	40*	16*
O=S(=O)(c1cc(O)ccc1O)c1cccc2c(S(=O)(=O)c3cc(O)ccc3O)cccc12	-1	-32	43*	-17	5	36*	24*
Cc1c(Cc2ccccc2)c(=O)oc2cc(OCC(=O)N[C@@H](Cc3ccccc3)C(=O)O)ccc12	1	-2	42*	14	5	45*	12*
COc1cc(C2CC(c3ccccc3)=NN2c2ccccc2)ccc1OCC(=O)O (stereo not given)	2	1	41*	-20	2	50*	15*
CCN(C(=O)COC(=O)c1ccc2c(c1)OCO2)c1c(N)n(Cc2ccccc2)c(=O)[nH]c1=O	2	-4	1	11	nt	nt	nt
COc1ccc(/C=C2\C(=O)NC(=S)N2C(=O)c2ccc(F)cc2)cc1	0	-1	38*	-95	-3	69*	31*
Cc1cccc(C)c1OCc1cccc(C2Nc3ccccc3C(=O)N2Cc2ccco2)c1 (stereo not given)	nt	11	nt	nt	nt	nt	nt
COCOCCn1cc(CN2CCS(=O)(=O)N(Cc3ccc(-c4ccc(OC)cc4)cc3)C(C)C2=O)nn1 (stereo not given)	-1	-5	10	-14	nt	nt	nt
CCc1nnc(NS(=O)(=O)c2ccccc2)s1	1	2	1	-3	2	nt	nt
CCOC(=O)c1ccc2c(c1)C1C=CCC1C(C(=O)OCC)N2 (stereo not given)	-1	7	47*	-26	1	35*	17*
CC(C)OC(=O)NCCOC(=O)Nc1cccc(Cl)c1	0	4	-3	43	1	nt	nt
CN1CCCCC(NC(=O)c2ccccc2)C1=O (stereo not given)	2	-3	2	nt	nt	nt	nt
CCC(NC(=O)c1ccc2c(ccn2Cc2cccc(-c3ccccc3C(=O)O)c2)c1)c1ccccc1 (stereo not given)	nt	1	49*	nt	nt	48*	18*
Cc1cccc(NC(=O)COC(=O)CC2CCCC2)c1C	-1	-4	-9	5	nt	nt	nt
CCC(C)C(N)C(=O)N1CCCC1C(=O)NC(C(=O)O)C(C)CC (stereo not given)	-1	3	2	15	nt	nt	nt
